The full list was thinned out, with hits kept by preference.
H69AR inhibit: blocks growth of human H69AR lung tumor cells; H69AR lung tumor viability, ATP luminescence, 72 h; active compounds read low; viability, % at 10 µM; 6% of 85,000 active;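 active = viability at or below 40%; inactive = viability above 40%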;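 also: multidrug resistant small cell line overexpressing MRP-1 efflux transporter; 100% = mean luminescence of untreated control wells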
HUVEC inhibit: inhibitors of human endothelial cell proliferation; HUVEC proliferation, CellTiter-Glo luminescence, 72 h; active compounds read low; viability, % at 10 µM (by protocol); 1.1% of 86,000 active; AID 648;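 active = viability at or below 30%; inactive = viability above 30%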;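 also: 100% = median luminescence of DMSO-only cell control wells on each plate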
bCat KO growth: beta-catenin-lacking colon tumor cell growth suppression | viability, % at 10 µM | 1.5% of 140,000 active | HCT116 beta-catenin knockout viability, CellTiter-Glo, 60 h; active compounds read low;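 active = viability at or under a set limit, the compound median less 4 SD, cut at about 6% in these data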;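 also: 0% = Hyamine 1622 control at 20 µM and 100% = untreated cell control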
Calb biofilm kill: kills Candida albicans biofilms; inhibition, % at 6 µM; C. albicans biofilm + clotrimazole, Alamar Blue; AID 834; 0.14% of 85,000 active;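 active = inhibition above 20%; inactive = inhibition below 20%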;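 also: preformed 24 hr biofilms exposed to compound for 48 hr; 0% = biofilm without compound and 100% = blank killed by clotrimazole plus chlorhexidine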
Lung fibro prol: blocks proliferation of human lung fibroblasts; LL 47 human lung fibroblast viability, ATP luminescence; active compounds read low; viability, % at 10 µM; 1.1% of 85,000 active; AID 719;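 active = viability at or below 50% in the single dose screen; inactive = viability above 50%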;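 also: compound exposure lasted 72 h before the ATP readout; 100% = median luminescence of untreated cell-only wells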
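test system = LL 47 human lung fibroblasts | amount = 1,150 fibroblasts seeded per well | medium = 15% FBS in IMEM | times = overnight cell rest, 72 h compound treatment at 37 °C | measured by = CellTiter-Glo luminescence measuring cellular ATP | read-out = viability percentage against median untreated-cell control | benchmarks = cell-only wells, no compound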
PTEN del growth: PTEN-deleted cell growth suppression; HCT116 PTEN-null viability, CellTiter-Glo, 60 h; active compounds read low; viability, % at 10 µM; 1.2% of 140,000 active; AID 827;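 active = viability at or below a set limit, 4 SD under the median of all tested compounds, cut at about 3.7% in these data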;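 also: PTEN knockout HCT116 line with beta catenin targeted HCT116 as companion control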
Numbers without * were called inactive.

COc1ccc(/C(N)=N/OC(=O)c2cccc([N+](=O)[O-])c2)cc1OC was read as H69AR inhibit 68, HUVEC inhibit 95, bCat KO growth 116, Calb biofilm kill -1, Lung fibro prol 96 and PTEN del growth 102.
Screening O=C1NC(=S)N/C1=C/c1cc([N+](=O)[O-])ccc1O returned H69AR inhibit 94, HUVEC inhibit 95, bCat KO growth 98, Calb biofilm kill 0, Lung fibro prol 104 and PTEN del growth 96.
`COC(=O)c1cc(=O)n(CCc2ccccc2)c(=Nc2ccc(F)cc2)s1` gave H69AR inhibit 1.3*, HUVEC inhibit 54, bCat KO growth 10, Calb biofilm kill 5, Lung fibro prol 88 and PTEN del growth 8.
`O=C(c1ccc(F)cc1)C(CCCCCC(CN1CCOCC1)C(=O)c1ccc(F)cc1)CN1CCOCC1` (stereo not given) gave H69AR inhibit 23*, HUVEC inhibit 56, bCat KO growth 43, Calb biofilm kill 3, Lung fibro prol 89 and PTEN del growth 36.
Screening Cc1n[nH]c(C)c1N1C(=O)c2cccc3c(N4CCCCCC4)ccc(c23)C1=O returned H69AR inhibit 35*, HUVEC inhibit 84, bCat KO growth 74, Calb biofilm kill 3, Lung fibro prol 87 and PTEN del growth 65.
COc1ccc(Nc2nc(N3CCCCC3)nc3ccccc23)c(OC)c1 was read as H69AR inhibit 9.0*, HUVEC inhibit 72, bCat KO growth 11, Calb biofilm kill 3, Lung fibro prol 77 and PTEN del growth 7.
For O=C(NCCc1ccccc1)C1CCN(S(=O)(=O)c2cccnc2)CC1 the results were H69AR inhibit 102, HUVEC inhibit 104, bCat KO growth 89, Calb biofilm kill 22*, Lung fibro prol 98 and PTEN del growth 108.
`COc1ccc(C(=O)NNC2=CC(=O)CC(C)(C)C2)cc1OC` gave bCat KO growth 101 and PTEN del growth 93.
N#C/C(=C\c1ccc(-c2ccc([N+](=O)[O-])cc2Br)o1)C(=O)N1CCN(c2ccccc2)CC1 was read as bCat KO growth 82 and PTEN del growth 78.
`Cc1cccc(CS(=O)(=O)c2nnc([C@H](Cc3ccccc3)NC(=O)OC(C)(C)C)o2)c1` gave H69AR inhibit 0.5*, HUVEC inhibit 47, bCat KO growth 1.4*, Calb biofilm kill 4, Lung fibro prol 108 and PTEN del growth 1.4*.
Screening CCCc1nc2ccccc2c(=O)n1/N=C/c1ccccc1O returned H69AR inhibit 66, HUVEC inhibit 100, bCat KO growth 58, Calb biofilm kill 6, Lung fibro prol 74 and PTEN del growth 56.
CC1=NOC(=O)/C1=C\c1ccc(-c2cccc(Cl)c2)o1 was read as H69AR inhibit 1.1*, HUVEC inhibit 42, bCat KO growth 1.1*, Calb biofilm kill 8, Lung fibro prol 8.0* and PTEN del growth 3.7*.
For CCc1c(C)c(C#N)c2nc3ccccc3n2c1Cl the results were bCat KO growth 4.0* and PTEN del growth 2.2*.
For N#CC1(c2ccccc2)CCC(=NO)CC1 (stereo not given) the results were H69AR inhibit 95, HUVEC inhibit 89, bCat KO growth 95, Calb biofilm kill -6, Lung fibro prol 96 and PTEN del growth 93.
`CC[n+]1c(/C=C/C=C/N(C(C)=O)c2ccccc2)sc2cc(OC)ccc21` gave bCat KO growth 6.0* and PTEN del growth 4.
Screening O=C(/C=C/Sc1ccccc1)c1ccc(Cl)cc1 returned H69AR inhibit 1.6*, HUVEC inhibit 49, bCat KO growth 11, Calb biofilm kill 5, Lung fibro prol 33* and PTEN del growth 8.
For COCCn1c(-c2ccc(OC)cc2)cnc1SCC(=O)Nc1cccc2ccccc12 the results were bCat KO growth 85 and PTEN del growth 88.
Nc1nc(Cl)cc(N2CCOCC2)n1 was read as bCat KO growth 91 and PTEN del growth 94.
Screening Cc1ccc(OC(=S)Nc2ccc(F)cc2)cc1 returned H69AR inhibit 87, HUVEC inhibit 99, bCat KO growth 93, Calb biofilm kill 6, Lung fibro prol 95 and PTEN del growth 89.
`O=C(N/N=C\c1ccc([N+](=O)[O-])s1)c1cncc(Br)c1` gave bCat KO growth 3.4* and PTEN del growth 1.5*.

High-throughput results as filed in PubChem BioAssay.
